Assay results collected from several papers.
Protocols differ between the studies behind these lines.
Observed: cell growth or viability

| SMILES | cell line | technique | time | IC50 |
| --- | --- | --- | --- | --- |
| CC(=O)c1cccc(N=Nc2c(C(=O)O)cc(O)c(O)c2O)c1 | A-375 | MTT | – | 11.9 µM |
| COc1cc(C)cc2oc(-c3ccc(Br)cc3)cc(=O)c12 | HS27 | MTT | 24 h | > 200 µM |
| C=CCn1c(-c2ccc([N+](=O)[O-])cc2)nc2ccc(C)cc21 | MDA-MB-231 | MTT | – | > 100 µM |
| COc1cc(C)c(-c2c(C)cc(OC)c3c(=O)cc(-c4ccccc4Br)oc23)c2oc(-c3ccccc3Br)cc(=O)c12 | HS27 | MTT | 24 h | > 200 µM |
| c1ccc(-c2ccccn2)nc1 | BEL-7404 | MTT | 48 h | > 50 µM |
| COc1cc(C)c(-c2c(C)cc(OC)c3c(=O)cc(-c4ccccc4)oc23)c2oc(-c3ccccc3)cc(=O)c12 | HS27 | MTT | 24 h | > 200 µM |
| Cc1ccc2nc(-c3cccc(O)c3)[nH]c2c1 | MDA-MB-231 | MTT | 48 h | > 100 µM |
| C#Cc1cccc(Nc2ncnc3cc(OCCOC)c(OCCOC)cc23)c1 | A-375 | MTT | – | 4.14 µM |
| c1ccc2c(-c3nc4ccccc4[nH]3)c3ccccc3cc2c1 | MDA-MB-231 | MTT | 48 h | 8.4 µM |
| CCCCC[C@H](O)CC(=O)CCc1ccc(O)c(OC)c1 | MRC5 | SRB | – | 303 µM |
| Cc1ccc2nc(-c3ccco3)[nH]c2c1 | MDA-MB-231 | MTT | 48 h | > 100 µM |
| COC(=O)CN=c1scc(-c2ccccc2)n1-c1ccccc1C | Panc 04.03 | MTT | 72 h | > 100 µM |
| CC(=O)c1cccc(/N=N/c2cc(/C=C/C(=O)O)ccc2O)c1 | A-375 | MTT | – | > 50 µM |
| COc1cc(C)c(-c2c(C)cc(OC)c3c(=O)cc(-c4ccc(C(F)(F)F)cc4)oc23)c2oc(-c3ccc(C(F)(F)F)cc3)cc(=O)c12 | HS27 | MTT | 24 h | > 200 µM |
| Cc1ccc2nc(-c3ccc4c(c3)OCO4)[nH]c2c1 | MDA-MB-231 | MTT | 48 h | > 100 µM |
| Oc1c(I)cc(I)c2cccnc12 | BEL-7404 | MTT | 48 h | > 100 µM |
| COc1cc(C)cc2oc(-c3ccc(C(F)(F)F)cc3)cc(=O)c12 | HS27 | MTT | 24 h | > 200 µM |
| COC(=O)CN=c1scc(-c2ccccc2)n1-c1ccc(C)cc1 | Panc 04.03 | MTT | 72 h | 50.3 µM |
| COc1ccc(C[C@H]2CO[C@H](c3ccc(OC)c(OC)c3)[C@H]2COC(=O)C=C(C)C)cc1OC | rat VSMC | resazurin | 48 h | 34.3 µM |

| SMILES | cell line | technique | time | IC50 |
| --- | --- | --- | --- | --- |
| Cc1ccc2nc(-c3ccc(F)cc3)n(Cc3ccccc3)c2c1 | MDA-MB-231 | MTT | – | 28.5 µM |
| Clc1ccnc2c1ccc1c(Cl)ccnc12 | BEL-7404 | MTT | 48 h | > 50 µM |
| C/C=C(/C)C(=O)OC[C@H]1[C@@H](Cc2ccc(F)cc2)CO[C@@H]1c1ccc(F)cc1 | rat VSMC | resazurin | 48 h | 4.7 µM |
| Cl.Oc1cccc2c1[nH]c1c(C3=CC4(O)CC/C=C\CCCCN5CCC3C3(CC6/C=C\CCCCN6C43)C5)nccc12 (single isomer, unassigned; (+)) | LLC-PK11 | neutral red | 48 h | 1.85 µg/mL |
| Nc1ncc(-c2cnn(C3CCNCC3)c2)cc1-c1nnc(CC2CC2)o1 | CMK | trypan blue | 72 h | 0.653 µM |
| Clc1ccc(-c2nc3ccccc3n2Cc2ccccc2)cc1 | MDA-MB-231 | MTT | – | 35 µM |
| COc1cc(C)c(-c2c(C)cc(OC)c3c(=O)cc(-c4ccc(Br)cc4)oc23)c2oc(-c3ccc(Br)cc3)cc(=O)c12 | HS27 | MTT | 24 h | > 200 µM |
| COC(=O)CN=c1scc(-c2ccccc2)n1-c1ccccc1OC | Panc 04.03 | MTT | 72 h | 52.2 µM |
| Cc1ccc2nc(-c3cccc([N+](=O)[O-])c3)[nH]c2c1 | MDA-MB-231 | MTT | 48 h | > 100 µM |
| COc1cc(OC)c2c(=O)cc(-c3ccc(C(F)(F)F)cc3)oc2c1-c1c(OC)cc(OC)c2c(=O)cc(-c3ccc(C(F)(F)F)cc3)oc12 | HS27 | MTT | 24 h | > 200 µM |
| COc1cc(-c2ncn(/C=C\C(=O)OC(C)C)n2)cc(C(F)(F)F)c1 | Mono-Mac-1 | – | 72 h | 0.474 µM |
| Oc1ccc(Nc2nc(-c3ccc(Cl)cc3)cs2)cc1 | FF2441 | MTS | 48 h | > 100 µM |
| c1cnc2c(c1)ccc1cccnc12 | BEL-7404 | MTT | 48 h | > 50 µM |
| CCOc1cc(OCC)cc(C(=O)O[C@@H]2CN3Cc4c(cc5c(c4OC)OCO5)[C@@]24C=C[C@H](OC)C[C@@H]34)c1 | MRC5 | WST-1 | – | > 10 µM |
| COc1c2ccoc2c(OCC=C(C)C)c2oc(=O)ccc12 | MRC5 | MTT | 72 h | > 100 µM |
| COC(=O)CN=c1scc(-c2ccccc2)n1-c1ccccc1[N+](=O)[O-] | Panc 04.03 | MTT | 72 h | 22.1 µM |
| COc1cc(OC)c2c(=O)cc(-c3ccc(N(C)C)cc3)oc2c1-c1c(OC)cc(OC)c2c(=O)cc(-c3ccc(N(C)C)cc3)oc12 | HS27 | MTT | 24 h | > 200 µM |
| COC(=O)CN=c1scc(-c2ccccc2)n1-c1ccc(OC)cc1 | SiHa | MTT | 72 h | 2.32 µM |
| COc1ccc(C[C@H]2CO[C@H](c3ccc(OC)c(OC)c3)[C@H]2COC(=O)CC(C)C)cc1OC | rat VSMC | resazurin | 48 h | 31 µM |
